In ChEMBL document CHEMBL1152452, “Modifications incorporated in CpG motifs of oligodeoxynucleotides lead to antagonist activity of toll-like receptors 7 and 9” (2009):
The source made the active and inactive calls. The calls are words filed in the database; no cut-off is given here.

Assays:
Mus musculus [1] = assay: Immunostimulatory activity in C57BL/6 mouse assessed as inhibition of LPS-induced IL10 production in serum at 10 mg/kg, sc administered 24 hrs prior to LPS challenge measured after 2 hrs by Luminex multiplex assay
Mus musculus [2] = assay: Immunostimulatory activity in C57BL/6 mouse assessed as inhibition of 5'-CTATCTGACGTTCTCTGT-3'-induced IL12 production in serum at 10 mg/kg, sc administered 48 hrs prior to 5'-CTATCTGACGTTCTCTGT-3' challenge measured after 2 hrs by sandwich ELISA; format: functional; conditions: C57BL/6, sc, route subcutaneous
How it was run: (§1)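 C57BL/6 mice received 10 mg/kg ODN sc in the right flank. The TLR9 agonist ODN was then given at 0.5 mg/kg sc in the left flank 24, 48 or 72 h later. Serum IL-12 was measured by ELISA 2 h after challenge. Naive serum served as reference. Representative of three experiments.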

Mus musculus [3] = assay: Immunostimulatory activity in C57BL/6 mouse assessed as inhibition of LPS-induced TNFalpha production in serum at 10 mg/kg, sc administered 24 hrs prior to LPS challenge measured after 2 hrs by Luminex multiplex assay
Mus musculus [4] = assay: Immunostimulatory activity in C57BL/6 mouse assessed as inhibition of 5'-CTATCTGACGTTCTCTGT-3'-induced MIP1a production in serum at 5 mg/kg, sc administered 24 hrs prior to 5'-CTATCTGACGTTCTCTGT-3' challenge measured after 2 hrs by Luminex multiplex assay; format: functional; conditions: C57BL/6, sc, route subcutaneous
Mus musculus [5] = assay: Immunostimulatory activity in C57BL/6 mouse assessed as inhibition of TLR7 agonist-induced IL10 production in serum at 5 mg/kg, sc administered 24 hrs prior to TLR7 agonist challenge measured after 2 hrs by Luminex multiplex assay; format: functional; conditions: C57BL/6, sc, route subcutaneous
Mus musculus [6] = assay: Immunostimulatory activity in C57BL/6 mouse assessed as inhibition of LPS-induced MCP1 production in serum at 10 mg/kg, sc administered 24 hrs prior to LPS challenge measured after 2 hrs by Luminex multiplex assay
Mus musculus [7] = assay: Immunostimulatory activity in C57BL/6 mouse assessed as inhibition of TLR7 agonist-induced IL6 production in serum at 5 mg/kg, sc administered 24 hrs prior to TLR7 agonist challenge measured after 2 hrs by Luminex multiplex assay; format: functional; conditions: C57BL/6, sc, route subcutaneous
Mus musculus [8] = assay: Immunostimulatory activity in C57BL/6 mouse assessed as inhibition of LPS-induced IL12 production in serum at 10 mg/kg, sc administered 24 hrs prior to LPS challenge measured after 2 hrs by Luminex multiplex assay
Mus musculus [9] = assay: Immunostimulatory activity in C57BL/6 mouse assessed as inhibition of TLR3 agonist-induced MIG production in serum at 10 mg/kg, sc administered 24 hrs prior to TLR3 agonist challenge measured after 2 hrs by Luminex multiplex assay
Mus musculus [10] = assay: Immunostimulatory activity in C57BL/6 mouse assessed as inhibition of 5'-CTATCTGACGTTCTCTGT-3'-induced IL12 production in serum at 10 mg/kg, sc administered 24 hrs prior to 5'-CTATCTGACGTTCTCTGT-3' challenge measured after 2 hrs by sandwich ELISA; format: functional; conditions: C57BL/6, sc, route subcutaneous
How it was run: as §1

Mus musculus [11] = assay: Immunostimulatory activity in C57BL/6 mouse assessed as inhibition of TLR3 agonist-induced IP10 production in serum at 10 mg/kg, sc administered 24 hrs prior to TLR3 agonist challenge measured after 2 hrs by Luminex multiplex assay
Mus musculus [12] = assay: Immunostimulatory activity in C57BL/6 mouse assessed as inhibition of 5'-CTATCTGACGTTCTCTGT-3'-induced IL10 production in serum at 5 mg/kg, sc administered 24 hrs prior to 5'-CTATCTGACGTTCTCTGT-3' challenge measured after 2 hrs by Luminex multiplex assay; format: functional; conditions: C57BL/6, sc, route subcutaneous
Mus musculus [13] = assay: Immunostimulatory activity in C57BL/6 mouse assessed as inhibition of TLR3 agonist-induced MCP1 production in serum at 10 mg/kg, sc administered 24 hrs prior to TLR3 agonist challenge measured after 2 hrs by Luminex multiplex assay
Mus musculus [14] = assay: Immunostimulatory activity in C57BL/6 mouse assessed as inhibition of TLR3 agonist-induced TNFalpha production in serum at 10 mg/kg, sc administered 24 hrs prior to TLR3 agonist challenge measured after 2 hrs by Luminex multiplex assay
Mus musculus [15] = assay: Immunostimulatory activity in C57BL/6 mouse assessed as inhibition of 5'-CTATCTGACGTTCTCTGT-3'-induced MCP1 production in serum at 5 mg/kg, sc administered 24 hrs prior to 5'-CTATCTGACGTTCTCTGT-3' challenge measured after 2 hrs by Luminex multiplex assay; format: functional; conditions: C57BL/6, sc, route subcutaneous
Mus musculus [16] = assay: Immunostimulatory activity in C57BL/6 mouse assessed as inhibition of TLR3 agonist-induced IL10 production in serum at 10 mg/kg, sc administered 24 hrs prior to TLR3 agonist challenge measured after 2 hrs by Luminex multiplex assay
Mus musculus [17] = assay: Immunostimulatory activity in C57BL/6 mouse assessed as inhibition of TLR7 agonist-induced KC production in serum at 5 mg/kg, sc administered 24 hrs prior to TLR7 agonist challenge measured after 2 hrs by Luminex multiplex assay; format: functional; conditions: C57BL/6, sc, route subcutaneous
Mus musculus [18] = assay: Immunostimulatory activity in C57BL/6 mouse assessed as inhibition of LPS-induced KC production in serum at 10 mg/kg, sc administered 24 hrs prior to LPS challenge measured after 2 hrs by Luminex multiplex assay
Mus musculus [19] = assay: Immunostimulatory activity in C57BL/6 mouse assessed as inhibition of 5'-CTATCTGACGTTCTCTGT-3'-induced TNFalpha production in serum at 5 mg/kg, sc administered 24 hrs prior to 5'-CTATCTGACGTTCTCTGT-3' challenge measured after 2 hrs by Luminex multiplex assay; format: functional; conditions: C57BL/6, sc, route subcutaneous
Mus musculus [20] = assay: Immunostimulatory activity in C57BL/6 mouse assessed as inhibition of 5'-CTATCTGACGTTCTCTGT-3'-induced IL6 production in serum at 5 mg/kg, sc administered 24 hrs prior to 5'-CTATCTGACGTTCTCTGT-3' challenge measured after 2 hrs by Luminex multiplex assay; format: functional; conditions: C57BL/6, sc, route subcutaneous
Mus musculus [21] = assay: Immunostimulatory activity in C57BL/6 mouse assessed as inhibition of LPS-induced IP10 production in serum at 10 mg/kg, sc administered 24 hrs prior to LPS challenge measured after 2 hrs by Luminex multiplex assay
Mus musculus [22] = assay: Immunostimulatory activity in C57BL/6 mouse assessed as inhibition of TLR7 agonist-induced IP10 production in serum at 5 mg/kg, sc administered 24 hrs prior to TLR7 agonist challenge measured after 2 hrs by Luminex multiplex assay; format: functional; conditions: C57BL/6, sc, route subcutaneous

## COC1[C@H](n2cnc3c(=O)[nH]c(N)nc32)O[C@H](COP(=O)(S)O[C@H]2C[C@H](n3cc(C)c(N)nc3=O)O[C@@H]2COP(=O)(S)O[C@H]2C[C@H](n3cnc4c(N)ncnc43)O[C@@H]2COP(=O)(S)O[C@H]2C[C@H](n3cnc4c(=O)[nH]c(N)nc43)O[C@@H]2COP(=O)(S)O[C@H]2C[C@H](n3cc(C)c(=O)[nH]c3=O)O[C@@H]2COP(=O)(S)O[C@H]2C[C@H](n3ccc(N)nc3=O)O[C@@H]2COP(=O)(S)O[C@H]2C[C@H](n3cc(C)c(=O)[nH]c3=O)O[C@@H]2COP(=O)(S)O[C@H]2C[C@H](n3cnc4c(N)ncnc43)O[C@@H]2COP(=O)(S)O[C@H]2C[C@H](n3cc(C)c(=O)[nH]c3=O)O[C@@H]2COP(=O)(S)O[C@H]2C[C@H](n3ccc(N)nc3=O)O[C@@H]2CO)[C@H]1OP(=O)(S)OC[C@H]1O[C@@H](n2cc(C)c(=O)[nH]c2=O)C[C@@H]1OP(=O)(S)OC[C@H]1O[C@@H](n2cc(C)c(=O)[nH]c2=O)C[C@@H]1OP(=O)(S)OC[C@H]1O[C@@H](n2ccc(N)nc2=O)C[C@@H]1OP(=O)(S)OC[C@H]1O[C@@H](n2cc(C)c(=O)[nH]c2=O)C[C@@H]1OP(=O)(S)OC[C@H]1O[C@@H](n2ccc(N)nc2=O)C[C@@H]1OP(=O)(S)OC[C@H]1O[C@@H](n2cc(C)c(=O)[nH]c2=O)C[C@@H]1OP(=O)(S)OC[C@H]1O[C@@H](n2cnc3c(=O)[nH]c(N)nc32)C[C@@H]1OP(=O)(S)OC[C@H]1O[C@@H](n2cc(C)c(=O)[nH]c2=O)C[C@@H]1O (some centres not stated)
Mus musculus [1]
  Activity: inactive
Mus musculus [2]
  inhibition in vivo at 10 mg/kg: 57%
Mus musculus [3]
  Activity: inactive
Mus musculus [4]
  inhibition in vivo at 5 mg/kg: 50%
Mus musculus [5]
  inhibition in vivo at 5 mg/kg: 50%
Mus musculus [6]
  Activity: inactive
Mus musculus [7]
  inhibition in vivo at 5 mg/kg: 50%
Mus musculus [8]
  Activity: inactive
Mus musculus [9]
  Activity: inactive
Mus musculus [10]
  inhibition in vivo at 10 mg/kg: 81%
Mus musculus [11]
  Activity: inactive
Mus musculus [12]
  inhibition in vivo at 5 mg/kg: 50%
Mus musculus [13]
  Activity: inactive
Mus musculus [14]
  Activity: inactive
Mus musculus [15]
  inhibition in vivo at 5 mg/kg: 50%
Mus musculus [16]
  Activity: inactive
Mus musculus [17]
  inhibition in vivo at 5 mg/kg: 50%
Mus musculus [18]
  Activity: inactive
Mus musculus [19]
  inhibition in vivo at 5 mg/kg: 50%
Mus musculus [20]
  inhibition in vivo at 5 mg/kg: 50%
Mus musculus [21]
  Activity: inactive
Mus musculus [22]
  inhibition in vivo at 5 mg/kg: 50%
